In ChEMBL document CHEMBL3758120, “Synthesis and Mechanism Studies of 1,3-Benzoazolyl Substituted Pyrrolo[2,3-b]pyrazine Derivatives as Nonintercalative Topoisomerase II Catalytic Inhibitors” (J Med Chem, 2016):
Active and inactive are the calls of the source. No cut-off for these calls is given here.

Experiments:
[1] = Antiproliferative activity against human MDA-MB-201 cells after 48 hrs by MTT assay; format: functional, cell-based
Method in brief: (§1)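 Cells seeded at 5000 per well and left overnight, then exposed to increasing concentrations (0-50 μM) for 48 h. […] HL-60/MX2 is a mitoxantrone-selected HL-60 derivative with reduced Topo IIα/β.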

[2] = target: T1, DNA topoisomerase 1 (Homo sapiens) (UniProt P11387); assay: Inhibition of recombinant human topoisomerase 1 assessed as interacaltion of pBR322 DNA at 50 uM pre-incubated with DNA followed by incubation with enzyme for 30 mins by agarose gel electrophoresis
T1 sequence (whole entry): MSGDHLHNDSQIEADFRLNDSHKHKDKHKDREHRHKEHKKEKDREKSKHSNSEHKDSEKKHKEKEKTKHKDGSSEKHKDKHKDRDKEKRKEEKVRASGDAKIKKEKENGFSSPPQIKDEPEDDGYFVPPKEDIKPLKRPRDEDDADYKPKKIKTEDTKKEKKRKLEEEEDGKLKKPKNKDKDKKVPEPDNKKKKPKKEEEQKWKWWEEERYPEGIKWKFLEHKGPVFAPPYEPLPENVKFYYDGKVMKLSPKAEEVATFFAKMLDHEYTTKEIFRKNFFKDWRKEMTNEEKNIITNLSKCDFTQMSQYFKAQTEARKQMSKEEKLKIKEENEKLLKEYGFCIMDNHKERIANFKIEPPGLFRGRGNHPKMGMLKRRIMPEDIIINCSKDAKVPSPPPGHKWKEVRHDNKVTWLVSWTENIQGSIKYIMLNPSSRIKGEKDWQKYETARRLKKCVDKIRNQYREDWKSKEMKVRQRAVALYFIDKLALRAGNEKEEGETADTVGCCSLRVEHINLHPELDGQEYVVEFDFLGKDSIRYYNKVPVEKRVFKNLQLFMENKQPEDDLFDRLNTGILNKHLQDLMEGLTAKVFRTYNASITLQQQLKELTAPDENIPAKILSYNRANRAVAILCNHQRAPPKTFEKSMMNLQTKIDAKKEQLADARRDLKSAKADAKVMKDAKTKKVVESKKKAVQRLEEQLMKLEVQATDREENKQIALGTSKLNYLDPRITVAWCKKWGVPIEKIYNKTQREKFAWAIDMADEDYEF
Method in brief: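 Supercoiled pBR322 first relaxed with Topo I in 50 mM Tris-HCl pH 7.5, 50 mM KCl, 10 mM MgCl2, 0.5 mM DTT, 0.1 mM EDTA, 30 μg/ml BSA. 0.1 μg relaxed DNA preincubated with compound 10 min at room temperature, then Topo I (1 unit) added for 30 min at 37 °C; phenol-chloroform extracted, SDS/EDTA stop, 1% agarose 1 h at 90 V; ethidium bromide as intercalator reference.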

HL-60 [3] = assay: Induction of apoptosis in human HL60 cells assessed as dead cells at 0.5 uM after 12 hrs by annexin V-FITC/propidium iodide staining-based flow cytometric analysis (reference value: 0.12 to 0.15%); format: functional
[4] = Antiproliferative activity against human HL60 cells after 48 hrs by MTT assay; format: functional, cell-based; settings: HL-60, 48 h; method in brief: as §1
HL-60 [5] = assay: Induction of apoptosis in human HL60 cells assessed as dead cells at 0.25 uM after 24 hrs by annexin V-FITC/propidium iodide staining-based flow cytometric analysis (reference value: 0.12%); format: functional
HL-60 [6] = assay: Induction of apoptosis in human HL60 cells assessed as viable cells at 1 uM after 12 hrs by annexin V-FITC/propidium iodide staining-based flow cytometric analysis (reference value: 99.12 to 99.33%); format: functional; settings: HL-60, 12 h, read-out: Activity
Method in brief: (§2)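 HL-60 cells at 5.0 × 10^5 cells/ml treated for 12 h (0.5–2 μM) or 24 h (0.25–1 μM), washed twice in cold PBS, resuspended in binding buffer, stained with annexin V-FITC and propidium iodide for 15 min in the dark, analysed by flow cytometry within 1 h; quadrants define live, early and late apoptotic cells. Three repeats.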

HL-60 [7] = assay: Induction of apoptosis in human HL60 cells assessed as early apoptotic cells at 0.25 uM after 24 hrs by annexin V-FITC/propidium iodide staining-based flow cytometric analysis (reference value: 0.5%); format: functional; method in brief: as §2
HL-60 [8] = assay: Induction of apoptosis in human HL60 cells assessed as dead cells at 2 uM after 12 hrs by annexin V-FITC/propidium iodide staining-based flow cytometric analysis (reference value: 0.12 to 0.15%); format: functional
HL-60 [9] = assay: Induction of apoptosis in human HL60 cells assessed as late apoptotic cells at 0.25 uM after 24 hrs by annexin V-FITC/propidium iodide staining-based flow cytometric analysis (reference value: 1.64%); format: functional; method in brief: as §2
HL-60 [10] = assay: Induction of apoptosis in human HL60 cells assessed as late apoptotic cells at 1 uM after 24 hrs by annexin V-FITC/propidium iodide staining-based flow cytometric analysis (reference value: 1.64%); format: functional; method in brief: as §2
HeLa = assay: Antiproliferative activity against human HeLa cells after 48 hrs by MTT assay; format: functional, cell-based; method in brief: as §1
HL-60 [11] = assay: Induction of apoptosis in human HL60 cells assessed as early apoptotic cells at 2 uM after 12 hrs by annexin V-FITC/propidium iodide staining-based flow cytometric analysis (reference value: 0.38 to 0.55%); format: functional; method in brief: as §2
HL-60 [12] = assay: Induction of apoptosis in human HL60 cells assessed as early apoptotic cells at 0.5 uM after 12 hrs by annexin V-FITC/propidium iodide staining-based flow cytometric analysis (reference value: 0.38 to 0.55%); format: functional; method in brief: as §2
HL-60 [13] = assay: Induction of apoptosis in human HL60 cells assessed as dead cells at 0.5 uM after 24 hrs by annexin V-FITC/propidium iodide staining-based flow cytometric analysis (reference value: 0.12%); format: functional
HL-60 [14] = assay: Induction of apoptosis in human HL60 cells assessed as viable cells at 2 uM after 12 hrs by annexin V-FITC/propidium iodide staining-based flow cytometric analysis (reference value: 99.12 to 99.33%); format: functional; settings: HL-60, 12 h, read-out: Activity; method in brief: as §2
HL-60 [15] = assay: Induction of apoptosis in human HL60 cells assessed as early apoptotic cells at 1 uM after 12 hrs by annexin V-FITC/propidium iodide staining-based flow cytometric analysis (reference value: 0.38 to 0.55%); format: functional; method in brief: as §2
HL-60 [16] = assay: Induction of apoptosis in human HL60 cells assessed as late apoptotic cells at 2 uM after 12 hrs by annexin V-FITC/propidium iodide staining-based flow cytometric analysis (reference value: 0.17 to 0.18%); format: functional; method in brief: as §2
Raji = assay: Antiproliferative activity against human Raji cells after 48 hrs by MTT assay; format: functional, cell-based; method in brief: as §1
HL-60 [17] = assay: Resistance index, ratio of IC50 for human HL60/MX2 cells to IC50 for HL60 cells; format: functional
Method in brief: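 Resistance index calculated as MTT-derived IC50 (48 h exposure, 0-50 μM, A570 readout) in HL-60/MX2 divided by IC50 in parental HL-60.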

HL-60 [18] = assay: Induction of apoptosis in human HL60 cells assessed as viable cells at 1 uM after 24 hrs by annexin V-FITC/propidium iodide staining-based flow cytometric analysis (reference value: 97.75%); format: functional; settings: HL-60, 24 h, read-out: Activity; method in brief: as §2
HL-60 [19] = assay: Induction of apoptosis in human HL60 cells assessed as viable cells at 0.5 uM after 12 hrs by annexin V-FITC/propidium iodide staining-based flow cytometric analysis (reference value: 99.12 to 99.33%); format: functional; settings: HL-60, 12 h, read-out: Activity; method in brief: as §2

## CCN(CC)CCCCn1c(N)c(-c2nc3ccccc3[nH]2)c2nc(C#N)c(C#N)nc21
[1]
  IC50: 640 nM
[2]
  inhibition: inactive
HL-60 [3]
  Activity: 0.1%
[4]
  IC50: 460 nM
HL-60 [5]
  Activity: 0.07%
HL-60 [6]
  viability at 1 µM: 97.2%
HL-60 [7]
  Activity: 0.35%
HL-60 [8]
  Activity: 1.36%
HL-60 [9]
  Activity: 0.41%
HL-60 [10]
  Activity: 45.05%
HeLa
  IC50: 10100 nM
HL-60 [11]
  Activity: 6.62%
HL-60 [12]
  Activity: 0.35%
HL-60 [13]
  Activity: 0.43%
HL-60 [14]
  viability at 2 µM: 45.3%
HL-60 [15]
  Activity: 1.39%
HL-60 [16]
  Activity: 46.73%
Raji
  IC50: 2640 nM
HL-60 [17]
  Ratio IC50: 3.3
HL-60 [18]
  viability at 1 µM: 32.9%
HL-60 [19]
  viability at 0.5 µM: 99.3%

## CN(C)CCCCn1c(N)c(-c2nc3ccccc3[nH]2)c2nc(C#N)c(C#N)nc21
[1]
  IC50: 530 nM
[2]
  inhibition: inactive
HL-60 [3]
  Activity: 0.05%
[4]
  IC50: 430 nM
HL-60 [5]
  Activity: 0.03%
HL-60 [6]
  viability at 1 µM: 98.7%
HL-60 [7]
  Activity: 0.54%
HL-60 [8]
  Activity: 1.96%
HL-60 [9]
  Activity: 0.42%
HL-60 [10]
  Activity: 90.51%
HeLa
  IC50: 11200 nM
HL-60 [11]
  Activity: 5.8%
HL-60 [12]
  Activity: 0.46%
HL-60 [13]
  Activity: 2.28%
HL-60 [14]
  viability at 2 µM: 28.1%
HL-60 [15]
  Activity: 0.82%
HL-60 [16]
  Activity: 64.15%
Raji
  IC50: 2560 nM
HL-60 [17]
  Ratio IC50: 4.1
HL-60 [18]
  viability at 1 µM: 0.65%
HL-60 [19]
  viability at 0.5 µM: 99.3%
